Structures can show the parent of a compound that is named as a salt.
Experiments:
[1] = tested on: K562; assay: Cytotoxicity against K562 leukemia cell line done for 72 hr at 37 degree C with compound in MTS assay; assay type: functional, cell-based, Homo sapiens
Method in brief: (§1)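 Cells (2000–10000) seeded in RPMI-1640 for 24 h, then exponentially growing cells exposed to a range of concentrations (0.001–5 μM) for 72 h at 37 °C, 5% CO2. MTS (2 mg/mL) mixed with PMS (25 μM) added directly; after 3 h at 37 °C formazan absorbance read at 490 nm. IC50 taken from dose-response curves of percent growth versus untreated control.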

[2] = tested on: SW-620; assay: Cytotoxicity against SW620 colon cancer cell line done for 72 h at 37 degree C with compound in MTS assay; assay type: functional, cell-based, Homo sapiens; method in brief: as §1

## COc1cccc2c1C(=O)c1c(O)c3c(c(O)c1C2=O)C[C@@](O)(C(C)=O)C[C@@H]3OC1CC(N)C(OC2CC(O)C(O)C(CO)O2)C(C)O1 (stereo partly drawn)
[1]; Homo sapiens, K562, 72 h
  IC50: 1380 nM
[2]; Homo sapiens, SW-620, 72 h
  IC50: > 1000 nM

## COc1cccc2c1C(=O)c1c(O)c3c(c(O)c1C2=O)C[C@@](O)(C(C)=O)C[C@@H]3OC1CC(N)C(OC2CC(N=[N+]=[N-])C(O)C(C)O2)C(C)O1 (stereo partly drawn)
[1]; Homo sapiens, K562, 72 h
  IC50: 31.3 nM
[2]; Homo sapiens, SW-620, 72 h
  IC50: 60.3 nM

## COc1cccc2c1C(=O)c1c(O)c3c(c(O)c1C2=O)C[C@@](O)(C(C)=O)C[C@@H]3OC1CC(N)C(OC2CC(C)(O)C(O)C(C)O2)C(C)O1 (stereo in doubt; 3)
[1]; k562
  IC50: 44.3 nM
[2]; sw-620
  IC50: 21.7 nM

## COc1cccc2c1C(=O)c1c(O)c3c(c(O)c1C2=O)C[C@@](O)(C(C)=O)C[C@@H]3OC1CC(N)C(OC2OC(C)C(O)C(O)C2O)C(C)O1 (stereo partly drawn)
[1]; Homo sapiens, K562, 72 h
  IC50: > 4000 nM
[2]; Homo sapiens, SW-620, 72 h
  IC50: > 1000 nM

## COc1cccc2c1C(=O)c1c(O)c3c(c(O)c1C2=O)C[C@@](O)(C(C)=O)C[C@@H]3OC1CC(N)C(OC2CC(C)(OC)C(O)C(C)O2)C(C)O1 (stereo partly drawn)
[1]; Homo sapiens, K562, 72 h
  IC50: 21 nM
[2]; Homo sapiens, SW-620, 72 h
  IC50: 11.4 nM

## COc1cccc2c1C(=O)c1c(O)c3c(c(O)c1C2=O)C[C@@](O)(C(C)=O)C[C@@H]3OC1CC(N)C(OC2CC(C)(O)C(O)C(C)O2)C(C)O1 (stereo in doubt; 4)
[1]; k562
  IC50: 1530 nM
[2]; sw-620
  IC50: > 1000 nM

## COc1cccc2c1C(=O)c1c(O)c3c(c(O)c1C2=O)C[C@@](O)(C(C)=O)C[C@@H]3O[C@H]1C[C@H](N)[C@H](O)[C@H](C)O1 [DAUNORUBICIN HYDROCHLORIDE]
[1]; Homo sapiens, K562, 72 h
  IC50: 15.6 nM
[2]; Homo sapiens, SW-620, 72 h
  IC50: 8.6 nM

## COc1cccc2c1C(=O)c1c(O)c3c(c(O)c1C2=O)C[C@@](O)(C(C)=O)C[C@@H]3OC1CC(N)C(OC2CC(OC)C(O)C(C)O2)C(C)O1 (stereo in doubt; 2)
[1]; k562
  IC50: 45.8 nM
[2]; sw-620
  IC50: 38.9 nM

## COc1cccc2c1C(=O)c1c(O)c3c(c(O)c1C2=O)C[C@@](O)(C(C)=O)C[C@@H]3OC1CC(N)C(OC2CC(OC)C(O)C(C)O2)C(C)O1 (stereo in doubt; 1)
[1]; Homo sapiens, K562, 72 h
  IC50: 39.5 nM
[2]; sw-620
  IC50: 18.2 nM

Reference: ChEMBL document CHEMBL1145165, “Syntheses and biological activities of disaccharide daunorubicins” (J Med Chem, 2005)
